Laboratory results from ChEMBL document CHEMBL4007470, “Discovery of a 2'-fluoro-2'-C-methyl C-nucleotide HCV polymerase inhibitor and a phosphoramidate prodrug with favorable properties” (Bioorg Med Chem Lett, 2017).
Values after ≈ are worked out from the molar mass of the structure shown. Values belong to the compound of their own block, whether it stands above or below them.

Assays:
[1] = tested on: Hepatitis C virus; assay: Antiviral activity against HCV genotype 1b infected in human HuH7 cells by luciferase reporter gene assay; assay type: functional, cell-based, Hepacivirus hominis
Summary of the method: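 Luciferase-reporter genotype 1b subgenomic replicon in Huh-7 cells; EC50 is concentration giving 50% inhibition. Values are averages of at least three repeats.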

[2] = Prodrug activation in human HuH7 cells infected with HCV genotype 1b assessed as ((2R,3R,4R,5S)-5-(4-aminopyrrolo[1,2-f][1,2,4]triazin-7-yl)-4-fluoro-3-hydroxy-4-methyltetrahydrofuran-2-yl)methyl tetrahydrogen triphosphate level per million cells at 10 uM after 2 to 24 hrs by LC-MS/MS analysis; assay type: cell-based; details: huh-7, 10 µM
Summary of the method: (§1)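 HCV genotype 1b replicon Huh-7 cells (DMEM with glutaMAX, 10% heat-inactivated FBS, penicillin-streptomycin, G418) grown to confluency (0.88×10^6 cells/well), exposed continuously to prodrug at 10 μM for up to 24 h; washed in ice-cold saline, extracted into 70% methanol overnight, dried, resuspended in 1 mM ammonium phosphate pH 8.5; triphosphate quantified by LC-MS/MS; LLOQ 0.137 pmol/million cells; duplicate wells, single experiment.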

[3] = Prodrug activation in human HuH7 cells infected with HCV genotype 1b assessed as ((2R,3R,4R,5S)-5-(4-aminopyrrolo[1,2-f][1,2,4]triazin-7-yl)-4-fluoro-3-hydroxy-4-methyltetrahydrofuran-2-yl)methyl tetrahydrogen monophosphate level at 10 uM after 2 to 24 hrs by LC-MS/MS analysis; assay type: cell-based; details: huh-7, 10 µM
[4] = Prodrug activation in human HuH7 cells infected with HCV genotype 1b assessed as ((2R,3R,4R,5S)-5-(4-aminopyrrolo[1,2-f][1,2,4]triazin-7-yl)-4-fluoro-3-hydroxy-4-methyltetrahydrofuran-2-yl)methyl tetrahydrogen diphosphate level at 10 uM after 2 to 24 hrs by LC-MS/MS analysis; assay type: cell-based; details: huh-7, 10 µM
[5] = Permeability of the compound from basolateral to apical side in human Caco2 cells at 10 uM; assay type: ADME, cell-based, Caco-2; details: Caco-2, read-out: permeability
Summary of the method: (§2)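 Caco-2 permeability at 10 μM compound, measured in apical-to-basolateral and basolateral-to-apical directions.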

[6] = tested on: Hepatitis C virus; assay: Antiviral activity against HCV genotype 1a infected in human HuH7 cells by luciferase reporter gene assay; assay type: functional, cell-based, Hepacivirus hominis, subtype 1a
[7] = tested on: Hepatitis C virus; assay: Antiviral activity against HCV genotype 4a infected in human HuH7 cells by luciferase reporter gene assay; assay type: functional, cell-based, Hepacivirus hominis; details: Hepatitis C virus, genotype 4a, Huh-7
[8] = Half life in human plasma at 2 uM by LC-MS/MS analysis; assay type: ADME, cell-free
Summary of the method: (§3)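 Compound at 2 μM incubated in plasma at 37 °C for up to 4 h. Aliquots quenched with 9 volumes of acetonitrile containing internal standard, then centrifuged. Supernatant analysed by LC-MS/MS.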

[9] = Half life in hamster plasma at 2 uM by LC-MS/MS analysis; assay type: ADME, cell-free; details: cricetinae; summary of the method: as §3
[10] = Half life in human intestinal S9 fractions at 2 uM by LC-MS/MS analysis; assay type: ADME, Intestine
Summary of the method: (§4)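 Compound at 2 μM incubated with S9 fractions at 37 °C for 90 min with NADPH and UDPGA. Quenched with aqueous acetonitrile/methanol containing internal standard and analysed by LC-MS/MS. Half-life from an exponential fit assuming first-order kinetics. Hepatic extraction predicted from half-life using the well-stirred model.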

[11] = Half life in hamster intestinal S9 fractions at 2 uM by LC-MS/MS analysis; assay type: ADME, Intestine; details: cricetinae
[12] = Hepatic extraction in human liver S9 fractions at 2 uM by LC-MS/MS analysis; assay type: ADME; details: liver S9 fractions, read-out: ERH; summary of the method: as §4
[13] = Hepatic extraction in hamster liver S9 fractions at 2 uM by LC-MS/MS analysis; assay type: ADME; details: cricetinae, liver S9 fractions; read-out: ERH; summary of the method: as §4
[14] = Prodrug activation in Syrian golden hamster liver assessed as triphosphate metabolite formation at 5 mg equivalents/kg, po after 1 hr by LC-MS/MS analysis; assay type: ADME, organism-based, Mesocricetus auratus; details: in vivo
Summary of the method: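 Golden Syrian hamsters (groups of 12) dosed orally at 5 mg-eq/kg in EtOH/PEG400/water buffered with 50 mM pH 4 citrate. Livers harvested under isoflurane at 1 h and extracted in cold KOH/EDTA/70% MeOH with Cl-ATP. Triphosphate measured by LC/MS/MS, with endogenous ATP checked for sample stability.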

[15] = Solubility of the compound in pH 7.4 solution; assay type: physicochemical
Summary of the method: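 Solubility measured at pH 7.4 using amorphous material.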

[16] = Fraction absorbed in Beagle dog at 5 mg/kg, po; assay type: ADME, organism-based, Canis lupus familiaris; details: in vivo, read-out: Fabs
Summary of the method: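 Male beagle dogs dosed orally at 5 mg/kg. Fraction absorbed determined by portal vein sampling.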

[17] = Permeability of the compound from apical to basolateral side in human Caco2 cells at 10 uM; assay type: ADME, cell-based, Caco-2; details: Caco-2, read-out: permeability; summary of the method: as §2
[18] = tested on: Plasma; assay: Stability in rat plasma at 2 uM up to 4 hrs by LC-MS/MS analysis; assay type: ADME, cell-free; summary of the method: as §3
[19] = tested on: Huh-7; assay: Cytotoxicity against human HuH7 cells; assay type: cell-based
[20] = Prodrug activation in human HuH7 cells infected with HCV genotype 1b assessed as ((2R,3R,4R,5S)-5-(4-aminopyrrolo[1,2-f][1,2,4]triazin-7-yl)-3,4-dihydroxy-4-methyltetrahydrofuran-2-yl)methyl tetrahydrogen triphosphate formation per million cells at 10 uM after 2 hrs by LC-MS/MS analysis; assay type: cell-based; details: huh-7, 2 h
Summary of the method: (§5)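 Huh-7 replicon cells grown in DMEM with 10% heat-inactivated FBS, penicillin-streptomycin and G418, plated to confluency (0.88×10^6 cells/well). Prodrug at 10 μM given as continuous incubation, sampled at 2, 6 and 24 h. Cells washed with ice-cold saline and extracted into 70% methanol overnight. Triphosphate quantified by LC-MS/MS (LLOQ 0.137 pmol/million cells). Duplicate wells, single experiment.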

[21] = Prodrug activation in human HuH7 cells infected with HCV genotype 1b assessed as((2R,3R,4R,5S)-5-(4-aminopyrrolo[1,2-f][1,2,4]triazin-7-yl)-3,4-dihydroxy-4-methyltetrahydrofuran-2-yl)methyl tetrahydrogen triphosphate formation per million cells at 10 uM after 6 hrs by LC-MS/MS analysis; assay type: cell-based; details: huh-7, 6 h; summary of the method: as §5
[22] = Prodrug activation in human HuH7 cells infected with HCV genotype 1b assessed as ((2R,3R,4R,5S)-5-(4-aminopyrrolo[1,2-f][1,2,4]triazin-7-yl)-3,4-dihydroxy-4-methyltetrahydrofuran-2-yl)methyl tetrahydrogen triphosphate formation per million cells at 10 uM after 24 hrs by LC-MS/MS analysis; assay type: cell-based; details: huh-7, 24 h; summary of the method: as §5
[23] = Prodrug activation in human HuH7 cells infected with HCV genotype 1b assessed as ((2R,3R,4R,5S)-5-(4-aminoimidazo[1,2-f][1,2,4]triazin-7-yl)-4-fluoro-3-hydroxy-4-methyltetrahydrofuran-2-yl)methyl tetrahydrogen triphosphate level per million cells at 10 uM after 2 hrs by LC-MS/MS analysis; assay type: cell-based; details: huh-7, 2 h; summary of the method: as §1
[24] = Prodrug activation in human HuH7 cells infected with HCV genotype 1b assessed as ((2R,3R,4R,5S)-5-(4-aminoimidazo[1,2-f][1,2,4]triazin-7-yl)-4-fluoro-3-hydroxy-4-methyltetrahydrofuran-2-yl)methyl tetrahydrogen triphosphate level per million cells at 10 uM after 6 hrs by LC-MS/MS analysis; assay type: cell-based; details: huh-7, 6 h; summary of the method: as §1
[25] = Prodrug activation in human HuH7 cells infected with HCV genotype 1b assessed as ((2R,3R,4R,5S)-5-(4-aminoimidazo[1,2-f][1,2,4]triazin-7-yl)-4-fluoro-3-hydroxy-4-methyltetrahydrofuran-2-yl)methyl tetrahydrogen triphosphate level per million cells at 10 uM after 24 hrs by LC-MS/MS analysis; assay type: cell-based; details: huh-7, 24 h; summary of the method: as §1
[26] = Inhibition of HCV genotype 1b wild-type NS5B RNA dependent RNA polymerase; set-up: species or system Hepatitis C virus subtype 1b
[27] = tested on: RNA-directed RNA polymerase (Hepacivirus hominis), O39930 [UNDEFINED MUTATION]; assay: Inhibition of HCV genotype 1b wild-type NS5B RNA dependent RNA polymerase S282T mutant relative to control; details: Hepatitis C virus subtype 1b
[28] = Inhibition of human RNA polymerase-2
[29] = Inhibition of human DNA polymerase-alpha
[30] = target: DNA polymerase beta (Homo sapiens, UniProt P06746); assay: Inhibition of human DNA polymerase-beta
[31] = Inhibition of human DNA polymerase-gamma
[32] = Activity at human mitochondrial RNA polymerase assessed as incorporation rate relative to ATP; assay type: ADME
[33] = Hepatitis C virus, genotype 1b, Huh-7

Structure (SMILES): CCOC(=O)[C@H](C)NP(=O)(OC[C@H]1O[C@@H](c2ccc3c(N)ncnn23)[C@](C)(F)[C@@H]1O)Oc1ccccc1 (stereo not given in full)
EC50 [1, 33]: > 89000 nM | Drug metabolism [2]: < 0.137 pmol | Drug metabolism [3]: Metabolite_Detected | Drug metabolism [4]: Metabolite_Notdetected

Papp B→A at 10 µM [5]: 9.7 ×10⁻⁶ cm/s | EC50 [1]: 18800 nM | EC50 [6]: 2300 nM | EC50 [7]: 380 nM | half-life at 2 µM [8]: 8.9 h | t1/2 ([9]; 2 µM): > 13.2 h | half-life at 2 µM [10]: > 13.2 h | t1/2 ([11]; s9, 2 µM, 2 µM): 0.8 h | hepatic extraction ratio at 2 µM [12]: 0.79 | hepatic extraction ratio at 2 µM [13]: 0.93 | liver triphosphate concentration [14]: 1.89 µM | solubility [15]: 538 µg/mL (≈ 930 µM) | Fa [16]: > 70% | Papp A→B at 10 µM [17]: 2.4 ×10⁻⁶ cm/s | Stability [18]: Unstable
Structure (SMILES): CC(C)OC(=O)C1(NP(=O)(OC[C@H]2O[C@@H](c3cnc4c(N)ncnn34)[C@](C)(F)[C@@H]2O)Oc2ccccc2)CCC1 (stereo in doubt; 37)

EC50 [1, 33]: 1450 nM | Drug metabolism [20]: 26 pmol | Drug metabolism [21]: 117 pmol | Drug metabolism [22]: 83 pmol
Structure (SMILES): CCOC(=O)[C@H](C)N[P@@](=O)(O)OC[C@H]1O[C@@](C#N)(c2ccc3c(N)ncnn23)[C@](C)(O)[C@@H]1O
Activity [19]: Non-Toxic

Structure (SMILES): CCOC(=O)[C@H](C)NP(=O)(OC[C@H]1O[C@@H](c2cnc3c(N)ncnn23)[C@](C)(F)[C@@H]1O)Oc1ccccc1 (stereo not given in full)
Drug metabolism [23]: 2.4 pmol | EC50 [1, 33]: 580 to 590 nM | Activity [19]: Non-Toxic | Drug metabolism [24]: 13 pmol | Drug metabolism [25]: 20.5 pmol | EC50 ([6]; Hepatitis C virus, subtype 1a, Huh-7): 370 nM | EC50 [7]: 100 nM | half-life at 2 µM [8]: 7.57 h | half-life at 2 µM [9]: > 13.2 h | half-life at 2 µM [10]: 2.23 h | half-life at 2 µM ([11]; intestinal S9 fractions): 0.4 h | hepatic extraction ratio at 2 µM [12]: 0.83 | hepatic extraction ratio at 2 µM [13]: 0.76

Structure (SMILES): C[C@@]1(F)[C@H](O)[C@@H](COP(=O)(O)OP(=O)(O)OP(=O)(O)O)O[C@H]1c1cnc2c(N)ncnn12
IC50 [26]: 150 nM | fold change (FC) [27]: 5.9 | EC50 [1, 33]: > 89000 nM | IC50 [28]: > 200000 nM | IC50 [29]: > 200000 nM | IC50 [30]: > 200000 nM | IC50 [31]: > 200000 nM | Activity [32]: 0.04%
